These results are taken from ChEMBL document CHEMBL2439991, “Restraining the flexibility of the central linker in terameprocol results in constrained analogs with improved growth inhibitory activity” (Bioorg Med Chem Lett, 2013).

The test system of test [1] is HeLa. Put plainly: Cytotoxicity against human HeLa cells after 72 hrs by MTT assay. Format: functional. Put shortly:
(§1)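 MTT redox read-out; absorbance taken at 0 h (T0) and after 72 h exposure, with untreated cells as control (C). GI50 solved from (T − T0)/(C − T0) = 50%, i.e. viability halved relative to untreated after correction for time-zero cell count.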
Background: Tetrazolium dyes change colour on reduction, which living cells bring about.

For test [2], the system named is T47D. As to the kind of experiment: Cytotoxicity against human T47D cells after 72 hrs by MTT assay. The test is classed as functional. Put shortly: as §1
A short description of test [3]: Cytotoxicity against human U87 cells after 72 hrs by MTT assay. The test is classed as functional, U-87MG ATCC. The following applies: U-87 MG. A digest of the protocol: as §1
Test [4] has as its system 786-0. As to the kind of experiment: Cytotoxicity against human 786-0 cells after 72 hrs by MTT assay. Format: functional. Particulars: 786-0, 72 h. Put shortly:
as §1

Test [5] has as its system T98G. As to the kind of experiment: Cytotoxicity against human T98G cells after 72 hrs by MTT assay. The test is classed as functional. A digest of the protocol:
as §1

In test [6] the test system is BXPC-3. Put plainly: Cytotoxicity against human BxPC3 cells after 72 hrs by MTT assay. The test is classed as functional. The following applies: BXPC-3, 72 h. A digest of the protocol:
as §1

For test [7], the system named is NCI-H69. As to the kind of experiment: Ratio of NDGA IC50 to compound IC50 for human H69 cells. Format: functional.
The test system of test [8] is NCI-H69. As to the kind of experiment: Cytotoxicity against human H69 cells. Format: functional, cell-based.

Usually GI50 stands for the concentration giving 50% growth inhibition. Read a high GI50 as less potent growth inhibition. As usually defined, the IC50 is the concentration needed to halve the response being measured. A lower IC50 goes with greater potency in that assay.

As for `COc1ccc(CCNS(=O)(=O)c2ccc(OC)c(OC)c2)cc1OC`, the GI50 in test [1], in test [2], in test [3], in test [4], in test [5] and in test [6] was more than 100 µM each time.

As to `COc1ccc(C(=O)N2CCc3cc(OC)c(OC)cc3C2)cc1OC`, the GI50 was 8.23 µM in test [1]; 11.9 µM in test [2]; 20.6 µM in test [3]; 24.1 µM in test [4]; 10.1 µM in test [5]; 13.6 µM in test [6].

As for `COc1ccc(CNC(=O)NCc2ccc(OC)c(OC)c2)cc1OC`, the GI50 in test [1], in test [2], in test [3], in test [4], in test [5] and in test [6] was more than 100 µM each time.

Consider `COc1ccc(C2NCCc3cc(OC)c(OC)cc32)cc1OC` (stereo not drawn), for which the GI50 was 57.6 µM in test [1]; more than 100 µM in test [2]; more than 100 µM in test [3]; more than 100 µM in test [4]; more than 100 µM in test [5]; more than 100 µM in test [6].

In the case of `COc1ccc(NS(=O)(=O)c2ccc(OC)c(OC)c2)cc1OC`, the GI50 in test [1], in test [2], in test [3], in test [4], in test [5] and in test [6] was more than 100 µM each time.

With `COc1ccc(C2=NCCc3cc(OC)c(OC)cc32)cc1OC`, the GI50 in test [1] was 79.3 µM; in test [2], more than 100 µM; in test [3], more than 100 µM; in test [4], more than 100 µM; in test [5] it was more than 100 µM; in test [6], more than 100 µM.

In the case of `COc1ccc(NC(=O)c2ccc(OC)c(OC)c2)cc1OC`, the GI50 in test [1], in test [2], in test [3], in test [4], in test [5] and in test [6] was more than 100 µM in each case.

`COc1ccc(CCNC(=O)c2ccc(OC)c(OC)c2)cc1OC`: the GI50 in test [1], in test [2], in test [3], in test [4], in test [5] and in test [6] was more than 100 µM in each case.

Consider `COc1ccc(CCNC(=O)Cc2ccc(OC)c(OC)c2)cc1OC`, for which the GI50 in test [1], in test [2], in test [3], in test [4], in test [5] and in test [6] was more than 100 µM each time.

Take `COc1ccc(CNS(=O)(=O)c2ccc(OC)c(OC)c2)cc1OC`: the GI50 in test [1], in test [2], in test [3], in test [4], in test [5] and in test [6] was more than 100 µM each time.

Turning to `COc1ccc(CC(=O)N2CCc3cc(OC)c(OC)cc3C2)cc1OC`, the GI50 in test [1], in test [2], in test [3], in test [4], in test [5] and in test [6] was more than 100 µM throughout.

As to `COc1ccc(S(=O)(=O)N2CCc3cc(OC)c(OC)cc3C2)cc1OC`, the GI50 in test [1], in test [2], in test [3], in test [4], in test [5] and in test [6] was more than 50 µM in each case.

With `COc1ccc(CN2CCc3cc(OC)c(OC)cc3C2)cc1OC`, the GI50 in test [1] was 55.9 µM; in test [2] it was 45.4 µM; in test [3], more than 100 µM; in test [4] it was more than 100 µM; in test [5] it was more than 100 µM; in test [6], more than 100 µM.

For the molecule `COc1ccc(C(=O)C2=NCCc3cc(OC)c(OC)cc32)cc1OC`, the GI50 in test [1] was 16.9 µM; in test [2], 16.1 µM; in test [3] it was more than 100 µM; in test [4], more than 100 µM; in test [5] it was more than 100 µM; in test [6], 26.3 µM.

With `COc1ccc(/C=C/C(=O)NCc2ccc(OC)c(OC)c2)cc1OC`, the GI50 in test [1] is more than 75 µM; in test [2], more than 100 µM; in test [3], 57.1 µM; in test [4] it was 68.4 µM; in test [5] it was 70.3 µM; in test [6], more than 75 µM.

For the molecule `COc1ccc(CNC(=O)c2ccc(OC)c(OC)c2)cc1OC`, the GI50 in test [1], in test [2], in test [3], in test [4], in test [5] and in test [6] was more than 100 µM each time.

For the molecule `COc1ccc(CC(=O)Nc2ccc(OC)c(OC)c2)cc1OC`, the GI50 in test [1], in test [2], in test [3], in test [4], in test [5] and in test [6] was more than 100 µM each time.

Consider `COc1ccc(CNC(=O)Cc2ccc(OC)c(OC)c2)cc1OC`, for which the GI50 in test [1], in test [2], in test [3], in test [4], in test [5] and in test [6] was more than 100 µM each time.

Take `COc1ccc(NC(=O)Nc2ccc(OC)c(OC)c2)cc1OC`: the GI50 in test [1], in test [2], in test [3], in test [4], in test [5] and in test [6] was more than 50 µM each time.

Consider `COc1ccc(CNC(=O)Nc2ccc(OC)c(OC)c2)cc1OC`, for which the concentration for 50% growth inhibition (GI50) in test [1], in test [2], in test [3], in test [4], in test [5] and in test [6] was more than 100 µM throughout.

`COc1ccc(/C=C/C=C/c2ccc(OC)c(OC)c2)cc1OC`: the GI50 was more than 100 µM in test [1]; more than 100 µM in test [2]; more than 100 µM in test [3]; 2.67 µM in test [4]; more than 100 µM in test [5]; 3.41 µM in test [6].

With `COc1ccc(/C=C/C(=O)Nc2ccc(OC)c(OC)c2)cc1OC`, the GI50 in test [1], in test [2], in test [3], in test [4], in test [5] and in test [6] was more than 50 µM throughout.

For the molecule `Oc1ccc(CCCCc2ccc(O)c(O)c2)cc1O`, the “Ratio IC50” value in test [7] was found to be 10. Besides, the IC50 in test [8] turned out to be 0.3 µM.

For the molecule `COc1ccc(/C=C2/CCc3cc(OC)c(OC)cc32)cc1OC` (mixture of isomers), the concentration for 50% growth inhibition (GI50) is more than 25 µM in test [1]; 4.24 µM in test [2]; more than 25 µM in test [3]; 5.5 µM in test [4]; more than 25 µM in test [5]; 8.1 µM in test [6].

Consider `COc1ccc([C@H]2O[C@H](c3ccc(OC)c(OC)c3)[C@@H](C)[C@H]2C)cc1OC` [GANSCHISANDRINE], for which the GI50 was more than 75 µM in test [1]; 4.4 µM in test [2]; more than 75 µM in test [3]; more than 75 µM in test [4]; 58.3 µM in test [5]; 17.2 µM in test [6].

Turning to `CC(Cc1ccc(O)c(O)c1)C(C)Cc1ccc(O)c(O)c1` (stereo not drawn) [NORDIHYDROGUAIARETIC ACID], half-maximal inhibition in test [8] (IC50) required 4.4 µM.

`COc1ccc(C[C@@H](C)[C@@H](C)Cc2ccc(OC)c(OC)c2)cc1OC` [TERAMEPROCOL]: the GI50 in test [1] was more than 50 µM; in test [2], 5.36 µM; in test [3], more than 50 µM; in test [4], 4.54 µM; in test [5], more than 50 µM; in test [6], 17.1 µM.
